From ChEMBL document CHEMBL3243962, “Antileukemic activity of derivatives of 1,2-dimethyl-3,4-bis(hydroxymethyl)-5-phenylpyrrole bis(N-methylcarbamate)” (J Med Chem, 1979)

Key:
[1] = tested on: Mus musculus; experiment: Toxicity in mouse P388 cells allografted CD2F1 mouse assessed as body weight loss at 40 mg/kg, ip of total 9 doses starting 24 hrs post tumor inoculation measured on day 5 of inoculation relative to control; format: organism-based; parameters: dose 40 mg/kg, route intraperitoneal; conditions: in vivo
Summary of the method: (§1)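 Male CD2F1 mice inoculated ip with 6×10^6 P388 leukemia cells. Compounds given ip as distilled water–Tween 80 suspension, nine daily doses starting 24 h after inoculation; six mice per dose group. Treated-minus-control body-weight change (T − C) and toxicity-day survivors recorded on day 5 (4 days after first dose).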

[2] = tested on: Mus musculus; experiment: Toxicity in mouse P388 cells allografted CD2F1 mouse assessed as mouse survival at 80 mg/kg, ip of total 9 doses starting 24 hrs post tumor inoculation measured on day 5 of inoculation relative to control; format: organism-based; parameters: dose 80 mg/kg, route intraperitoneal; conditions: in vivo
Summary of the method: (§2)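 Male CD2F1 mice bearing ip P388 leukemia (6×10^6 cells) were dosed ip with nine daily doses in distilled water–Tween 80 suspension, starting 24 h after inoculation. Survivors per group of 6 were counted on day 5, i.e. 4 days after the first dose. Body-weight change of treated minus control mice was also recorded.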

[3] = tested on: P388; experiment: Antitumor activity against mouse P388 cells allografted in CD2F1 mouse assessed as increase in mouse survival at 40 mg/kg, ip of total 9 doses starting 24 hrs post tumor inoculation measured on day 5 of inoculation relative to control; format: functional; conditions: route intraperitoneal
Summary of the method: (§3)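 Male CD2F1 mice inoculated ip with 6×10^6 P388 leukemia cells. Dosing was ip as a suspension in distilled water–Tween 80, nine daily doses starting 24 h after inoculation. Activity was read as median survival time of treated vs control mice (% T/C); % T/C ≥ 120 was considered significant. Groups were 6 mice.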

[4] = tested on: Mus musculus; experiment: Toxicity in mouse P388 cells allografted CD2F1 mouse assessed as mouse survival at 20 mg/kg, ip of total 9 doses starting 24 hrs post tumor inoculation measured on day 5 of inoculation relative to control; format: organism-based; parameters: dose 20 mg/kg, route intraperitoneal; conditions: in vivo; summary of the method: as §2
[5] = tested on: Mus musculus; experiment: Toxicity in mouse P388 cells allografted CD2F1 mouse assessed as body weight loss at 10 mg/kg, ip of total 9 doses starting 24 hrs post tumor inoculation measured on day 5 of inoculation relative to control; format: organism-based; parameters: dose 10 mg/kg, route intraperitoneal; conditions: in vivo; summary of the method: as §1
[6] = tested on: P388; experiment: Antitumor activity against mouse P388 cells allografted in CD2F1 mouse assessed as increase in mouse survival at 80 mg/kg, ip of total 9 doses starting 24 hrs post tumor inoculation measured on day 5 of inoculation relative to control; format: functional; conditions: route intraperitoneal; summary of the method: as §3
[7] = tested on: Mus musculus; experiment: Toxicity in mouse P388 cells allografted CD2F1 mouse assessed as body weight loss at 80 mg/kg, ip of total 9 doses starting 24 hrs post tumor inoculation measured on day 5 of inoculation relative to control; format: organism-based; parameters: dose 80 mg/kg, route intraperitoneal; conditions: in vivo; summary of the method: as §1
[8] = tested on: Mus musculus; experiment: Toxicity in mouse P388 cells allografted CD2F1 mouse assessed as body weight loss at 20 mg/kg, ip of total 9 doses starting 24 hrs post tumor inoculation measured on day 5 of inoculation relative to control; format: organism-based; parameters: dose 20 mg/kg, route intraperitoneal; conditions: in vivo; summary of the method: as §1
[9] = tested on: Mus musculus; experiment: Toxicity in mouse P388 cells allografted CD2F1 mouse assessed as mouse survival at 10 mg/kg, ip of total 9 doses starting 24 hrs post tumor inoculation measured on day 5 of inoculation relative to control; format: organism-based; parameters: dose 10 mg/kg, route intraperitoneal; conditions: in vivo; summary of the method: as §2
[10] = tested on: Mus musculus; experiment: Toxicity in mouse P388 cells allografted CD2F1 mouse assessed as mouse survival at 40 mg/kg, ip of total 9 doses starting 24 hrs post tumor inoculation measured on day 5 of inoculation relative to control; format: organism-based; parameters: dose 40 mg/kg, route intraperitoneal; conditions: in vivo; summary of the method: as §2
[11] = tested on: Mus musculus; experiment: Toxicity in mouse P388 cells allografted CD2F1 mouse assessed as mouse survival at 5 mg/kg, ip of total 9 doses starting 24 hrs post tumor inoculation measured on day 5 of inoculation relative to control; format: organism-based; parameters: dose 5 mg/kg, route intraperitoneal; conditions: in vivo; summary of the method: as §2
[12] = tested on: Mus musculus; experiment: Toxicity in mouse P388 cells allografted CD2F1 mouse assessed as body weight loss at 5 mg/kg, ip of total 9 doses starting 24 hrs post tumor inoculation measured on day 5 of inoculation relative to control; format: organism-based; parameters: dose 5 mg/kg, route intraperitoneal; conditions: in vivo; summary of the method: as §1
[13] = tested on: P388; experiment: Antitumor activity against mouse P388 cells allografted in CD2F1 mouse assessed as increase in mouse survival at 10 mg/kg, ip of total 9 doses starting 24 hrs post tumor inoculation measured on day 5 of inoculation relative to control; format: functional; conditions: route intraperitoneal; summary of the method: as §3
[14] = tested on: P388; experiment: Antitumor activity against mouse P388 cells allografted in CD2F1 mouse assessed as increase in mouse survival at 5 mg/kg, ip of total 9 doses starting 24 hrs post tumor inoculation measured on day 5 of inoculation relative to control; format: functional; conditions: route intraperitoneal; summary of the method: as §3
[15] = tested on: P388; experiment: Antitumor activity against mouse P388 cells allografted in CD2F1 mouse assessed as increase in mouse survival at 20 mg/kg, ip of total 9 doses starting 24 hrs post tumor inoculation measured on day 5 of inoculation relative to control; format: functional; conditions: route intraperitoneal; summary of the method: as §3
[16] = tested on: P388; experiment: Antitumor activity against mouse P388 cells allografted in CD2F1 mouse assessed as increase in mouse survival at 6.25 mg/kg, ip of total 9 doses starting 24 hrs post tumor inoculation measured on day 5 of inoculation relative to control; format: functional; conditions: route intraperitoneal; summary of the method: as §3
[17] = tested on: Mus musculus; experiment: Toxicity in mouse P388 cells allografted CD2F1 mouse assessed as mouse survival at 12.5 mg/kg, ip of total 9 doses starting 24 hrs post tumor inoculation measured on day 5 of inoculation relative to control; format: organism-based; parameters: dose 12.5 mg/kg, route intraperitoneal; conditions: in vivo; summary of the method: as §2
[18] = tested on: P388; experiment: Antitumor activity against mouse P388 cells allografted in CD2F1 mouse assessed as increase in mouse survival at 3.12 mg/kg, ip of total 9 doses starting 24 hrs post tumor inoculation measured on day 5 of inoculation relative to control; format: functional; conditions: route intraperitoneal; summary of the method: as §3
[19] = tested on: Mus musculus; experiment: Toxicity in mouse P388 cells allografted CD2F1 mouse assessed as body weight loss at 3.12 mg/kg, ip of total 9 doses starting 24 hrs post tumor inoculation measured on day 5 of inoculation relative to control; format: organism-based; parameters: dose 3.12 mg/kg, route intraperitoneal; conditions: in vivo; summary of the method: as §1
[20] = tested on: Mus musculus; experiment: Toxicity in mouse P388 cells allografted CD2F1 mouse assessed as mouse survival at 3.12 mg/kg, ip of total 9 doses starting 24 hrs post tumor inoculation measured on day 5 of inoculation relative to control; format: organism-based; parameters: dose 3.12 mg/kg, route intraperitoneal; conditions: in vivo; summary of the method: as §2
[21] = tested on: Mus musculus; experiment: Toxicity in mouse P388 cells allografted CD2F1 mouse assessed as mouse survival at 25 mg/kg, ip of total 9 doses starting 24 hrs post tumor inoculation measured on day 5 of inoculation relative to control; format: organism-based; parameters: dose 25 mg/kg, route intraperitoneal; conditions: in vivo; summary of the method: as §2
[22] = tested on: Mus musculus; experiment: Toxicity in mouse P388 cells allografted CD2F1 mouse assessed as body weight loss at 12.5 mg/kg, ip of total 9 doses starting 24 hrs post tumor inoculation measured on day 5 of inoculation relative to control; format: organism-based; parameters: dose 12.5 mg/kg, route intraperitoneal; conditions: in vivo; summary of the method: as §1
[23] = tested on: P388; experiment: Antitumor activity against mouse P388 cells allografted in CD2F1 mouse assessed as increase in mouse survival at 25 mg/kg, ip of total 9 doses starting 24 hrs post tumor inoculation measured on day 5 of inoculation relative to control; format: functional; conditions: route intraperitoneal; summary of the method: as §3
[24] = tested on: Mus musculus; experiment: Toxicity in mouse P388 cells allografted CD2F1 mouse assessed as body weight loss at 50 mg/kg, ip of total 9 doses starting 24 hrs post tumor inoculation measured on day 5 of inoculation relative to control; format: organism-based; parameters: dose 50 mg/kg, route intraperitoneal; conditions: in vivo; summary of the method: as §1
[25] = tested on: P388; experiment: Antitumor activity against mouse P388 cells allografted in CD2F1 mouse assessed as increase in mouse survival at 12.5 mg/kg, ip of total 9 doses starting 24 hrs post tumor inoculation measured on day 5 of inoculation relative to control; format: functional; conditions: route intraperitoneal; summary of the method: as §3
[26] = tested on: Mus musculus; experiment: Toxicity in mouse P388 cells allografted CD2F1 mouse assessed as body weight loss at 6.25 mg/kg, ip of total 9 doses starting 24 hrs post tumor inoculation measured on day 5 of inoculation relative to control; format: organism-based; parameters: dose 6.25 mg/kg, route intraperitoneal; conditions: in vivo; summary of the method: as §1
[27] = tested on: Mus musculus; experiment: Toxicity in mouse P388 cells allografted CD2F1 mouse assessed as body weight loss at 25 mg/kg, ip of total 9 doses starting 24 hrs post tumor inoculation measured on day 5 of inoculation relative to control; format: organism-based; parameters: dose 25 mg/kg, route intraperitoneal; conditions: in vivo; summary of the method: as §1
[28] = tested on: P388; experiment: Antitumor activity against mouse P388 cells allografted in CD2F1 mouse assessed as increase in mouse survival at 50 mg/kg, ip of total 9 doses starting 24 hrs post tumor inoculation measured on day 5 of inoculation relative to control; format: functional; conditions: route intraperitoneal; summary of the method: as §3
[29] = tested on: Mus musculus; experiment: Toxicity in mouse P388 cells allografted CD2F1 mouse assessed as mouse survival at 6.25 mg/kg, ip of total 9 doses starting 24 hrs post tumor inoculation measured on day 5 of inoculation relative to control; format: organism-based; parameters: dose 6.25 mg/kg, route intraperitoneal; conditions: in vivo; summary of the method: as §2

With `CNC(=O)OCc1c(COC(=O)NC)c(-c2ccc(S(=O)(=O)c3ccccc3)cc2)n(C)c1C` the Activity [1] was 3.1 g, the Activity [2] was “Non-toxic” and the T/C [3] was 153%. The Activity [4] was “Non-toxic”, the Activity [5] was 0.9 g and the T/C [6] was 153%. The Activity [7] was 3.6 g, the Activity [8] was 1.9 g and the Activity [9] was “Non-toxic”. The Activity [10] was “Non-toxic”, the Activity [11] was “Non-toxic” and the Activity [12] was 1.3 g. The T/C [13] was 136%, the T/C [14] was 137% and the T/C [15] was 146%.

`CNC(=O)OCc1c(COC(=O)NC)c(-c2ccc(SC)cc2)n(C)c1C` was tested, and the T/C [16] was 143%, the Activity [17] was “Non-toxic” and the T/C [18] was 187%. The Activity [19] was 2.1 g, the Activity [20] was “Non-toxic” and the Activity [21] was “Non-toxic”. For the same molecule, the Activity [22] was 4.3 g, the T/C [23] was 144% and the Activity [24] was 2.9 g. It also gave a T/C [25] of 144%, an Activity [26] of 1.4 g and an Activity [27] of 3.1 g. The T/C [28] was 150% and the Activity [29] was “Non-toxic”.
